The source made the active and inactive calls. The calls are words filed in the database; no cut-off is given here.
Columns and labels:
Leishmania donovani [1] = assay: Effect on total membrane phospholipid composition in wild type Leishmania donovani LV9 assessed as decrease in phosphatidyl choline at 10 uM after 48 hrs; type: functional; set-up: scale not given: the % may be the effect or the level left
Outline: (§1)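 Wild-type LV9 promastigotes were cultured in 1 liter of supplemented medium 199 at 26°C with shaking. HePC (aqueous) was added 48 h before harvest at late log phase. After TBS washes, the whole-cell pellet was taken as total membranes. Lipids were extracted with chloroform/methanol and phospholipids profiled by HPLC on a PVA-sil column with evaporative light-scattering detection. n = 3.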

Leishmania donovani [2] = assay: Effect on total membrane sterol composition in Leishmania donovani LV9 promastigotes assessed by measuring ergosta-7,22-dien-3beta-ol content at 10 uM; type: functional
Outline: (§2)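 LV9 promastigotes (wild type, 26°C, 1 liter shaken culture) were exposed to HePC for 48 h before harvest. Total membranes were extracted in dichloromethane-methanol 2:1 for 24 h at 4°C, then saponified with 30% KOH/methanol at 80°C for 2 h. Sterols were extracted into hexane, converted to TMS ethers with BSTFA (80°C, 1 h) and analysed by GC-MS with EI at 70 eV. Results are given as % total sterol, n = 3.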

Leishmania donovani [3] = assay: Effect on total membrane sterol composition in Leishmania donovani LV9 promastigotes assessed by measuring 4,4alpha-Dimethylcholesta-8,24-dien-3beta-ol content at 10 uM; type: functional; outline: as §2
Leishmania donovani [4] = assay: Effect on plasma membrane phospholipid composition in wild type Leishmania donovani LV9 assessed as increase in phosphatidyl ethanolamine at 10 uM after 48 hrs; type: functional
Outline: (§3)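 Wild-type LV9 promastigotes grown at 26°C with shaking, starting at 10^6/ml in 1 liter of medium 199 with 10% FCS. HePC in aqueous solution was added 48 h before harvest at late log phase. Cells were washed in TBS and lysed by freeze-thaw; a 2,100 × g pellet gave the plasma membrane-enriched fraction. Lipids were extracted with chloroform/methanol and phospholipids analysed by HPLC (PVA-sil column, light-scattering detection). n = 3.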

Leishmania donovani [5] = assay: Effect on total membrane sterol composition in Leishmania donovani LV9 promastigotes assessed by measuring ergosterol content at 10 uM; type: functional; outline: as §2
Leishmania donovani [6] = assay: Effect on total membrane sterol composition in Leishmania donovani LV9 promastigotes assessed by measuring 14-alpha-Methylcholesta-5,7,24-trien-3beta-ol content at 10 uM; type: functional; outline: as §2
Leishmania donovani [7] = assay: Effect on total membrane sterol composition in Leishmania donovani LV9 promastigotes assessed by measuring total C24 alkyl sterol content at 10 uM; type: functional; outline: as §2
Leishmania donovani [8] = assay: Effect on total membrane fatty acid composition in Leishmania donovani LV9 promastigotes assessed by measuring 9-hexadecenoate fatty acid at 10 uM; type: functional
Outline: (§4)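 Log-phase LV9 wild-type promastigotes were exposed to HePC for 48 h before harvest, in 1 liter of medium 199 at 26°C. Washed whole-cell pellets served as total membranes. Fatty acids were analysed by gas chromatography as methyl esters and expressed as % of total fatty acids (mean ± SD, n = 3).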

Leishmania donovani [9] = assay: Effect on total membrane fatty acid composition in Leishmania donovani LV9 promastigotes assessed by measuring dodecanoate fatty acid at 10 uM; type: functional; outline: as §4
Leishmania donovani [10] = assay: Effect on phospholipid composition in HePC-resistant Leishmania donovani at 1 uM; type: functional, organism-based
Outline: (§5)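 HePC-resistant L. donovani LV9 promastigotes were kept under 40 μM HePC in medium 199 with 10% inactivated FCS, HEPES, adenosine, hemin and gentamicin at 26°C in the dark, then exposed to added HePC. Cells were harvested in late log phase and washed in cold TBS. Lipids from total and plasma-membrane-enriched fractions were extracted with chloroform/methanol. Phospholipids were quantified by HPLC on a PVA-sil column with evaporative light scattering detection.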

Leishmania donovani [11] = assay: Effect on total membrane sterol composition in Leishmania donovani LV9 promastigotes assessed by measuring 14-alpha-Methylergosta-5,7,24(24')-trien-3beta-ol content at 10 uM; type: functional; outline: as §2
Leishmania donovani [12] = assay: Effect on total membrane sterol composition in Leishmania donovani LV9 promastigotes assessed by measuring 4-alpha,14alpha-Dimethylcholesta-8,24-dien-3beta-ol content at 10 uM; type: functional; outline: as §2
Leishmania donovani [13] = assay: Effect on total membrane sterol composition in Leishmania donovani LV9 promastigotes assessed by measuring ergosta-7,24(24')-dien-3beta-ol content at 10 uM; type: functional; outline: as §2
Leishmania donovani [14] = assay: Effect on total membrane sterol composition in Leishmania donovani LV9 promastigotes assessed by measuring 4,4alpha-Dimethylergosta-8,24(24')-dien-3beta-ol content at 10 uM; type: functional; outline: as §2
Leishmania donovani [15] = assay: Effect on total membrane phospholipid composition in wild type Leishmania donovani LV9 assessed as increase in phosphatidyl ethanolamine at 10 uM after 48 hrs; type: functional; outline: as §1
Leishmania donovani [16] = assay: Effect on total membrane fatty acid composition in Leishmania donovani LV9 promastigotes assessed by measuring hexadecanoate fatty acid at 10 uM; type: functional; outline: as §4
Leishmania donovani [17] = assay: Effect on total membrane fatty acid composition in Leishmania donovani LV9 promastigotes assessed by measuring tetradecanoate fatty acid at 10 uM; type: functional; outline: as §4
Leishmania donovani [18] = assay: Effect on total membrane sterol composition in Leishmania donovani LV9 promastigotes assessed by measuring 4-alpha,-14alpha-Dimethylergosta-8,24(24')-dien-3beta-ol content at 10 uM; type: functional; outline: as §2
Leishmania donovani [19] = assay: Effect on total membrane sterol composition in Leishmania donovani LV9 promastigotes assessed by measuring 24-Methylenedihydrolanosterol content at 10 uM; type: functional; set-up: scale not given: the % may be the effect or the level left; outline: as §2
Leishmania donovani [20] = assay: Effect on phospholipid composition in HePC-resistant Leishmania donovani at 10 uM; type: functional, organism-based; outline: as §5
Leishmania donovani [21] = assay: Effect on total membrane sterol composition in Leishmania donovani LV9 promastigotes assessed by measuring 14-alpha-Methylergosta-8,24(24')-dien-3beta-ol content at 10 uM; type: functional; outline: as §2
Leishmania donovani [22] = assay: Effect on total membrane fatty acid composition in Leishmania donovani LV9 promastigotes assessed as decrease in C16 fatty acid content at 10 uM; type: functional; set-up: scale not given: the % may be the effect or the level left; outline: as §4
Leishmania donovani [23] = assay: Effect on total membrane fatty acid composition in Leishmania donovani LV9 promastigotes assessed by measuring unsaturated fatty acids at 10 uM; type: functional; outline: as §4
Leishmania donovani [24] = assay: Effect on total membrane sterol composition in Leishmania donovani LV9 promastigotes assessed by measuring ergosta-5,7,24(24')-trien-3beta-ol content at 10 uM; type: functional; outline: as §2
Leishmania donovani [25] = assay: Growth inhibition of wild type Leishmania donovani LV9 at 10 uM after 48 hrs; type: functional; conditions: LV9, 48 h
Outline: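 Promastigotes were grown in medium 199 with 10% heat-inactivated FCS, HEPES, adenosine, hemin and gentamicin at 26°C in the dark. HePC was tested at 20, 10, 5, 2.5 and 1.25 μM. Cells were counted microscopically at 24, 48 and 72 h. n = 3.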

Leishmania donovani [26] = assay: Effect on total membrane fatty acid composition in Leishmania donovani LV9 promastigotes assessed by measuring 9-octadecenoate fatty acid at 10 uM; type: functional; outline: as §4
Leishmania donovani [27] = assay: Effect on total membrane sterol composition in Leishmania donovani LV9 promastigotes assessed by measuring stigmasta-7,24(24')-dien-3beta-ol content at 10 uM; type: functional; outline: as §2
Leishmania donovani [28] = assay: Effect on total membrane sterol composition in Leishmania donovani LV9 promastigotes assessed by measuring 14-alpha-Methylcholesta-8,24-dien-3beta-ol content at 10 uM; type: functional; outline: as §2
Leishmania donovani [29] = assay: Effect on total membrane fatty acid composition in Leishmania donovani LV9 promastigotes assessed by measuring octadecanoate fatty acid at 10 uM; type: functional; outline: as §4
Leishmania donovani [30] = assay: Effect on total membrane sterol composition in Leishmania donovani LV9 promastigotes assessed as reduction in total C24 alkyl sterol content; type: functional; set-up: scale not given: the % may be the effect or the level left; outline: as §2
Leishmania donovani [31] = assay: Effect on plasma membrane phospholipid composition in wild type Leishmania donovani LV9 assessed as decrease in phosphatidyl choline at 10 uM after 48 hrs; type: functional; set-up: scale not given: the % may be the effect or the level left; outline: as §3
Leishmania donovani [32] = assay: Effect on total membrane sterol composition in Leishmania donovani LV9 promastigotes assessed by measuring cholesterol content at 10 uM; type: functional; outline: as §2
Leishmania donovani [33] = assay: Effect on total membrane sterol composition in Leishmania donovani LV9 promastigotes assessed by measuring cholesta-5,7,24-trien-3beta-ol content at 10 uM; type: functional; outline: as §2
Leishmania donovani [34] = assay: Effect on total membrane sterol composition in Leishmania donovani LV9 promastigotes assessed by measuring ergosta-5,7,22,24(24')-tetraen-3beta-ol content at 10 uM; type: functional; outline: as §2

Question: How did the Activity (Leishmania donovani [1]) turn out when `CCCCCCCCCCCCCCCCOP(=O)([O-])OCC[N+](C)(C)C` [MILTEFOSINE] was run?
Answer: 42%

Question: And the Activity (Leishmania donovani [2])?
Answer: 0.2%

Question: And the Activity (Leishmania donovani [3])?
Answer: 0.2%

Question: What about the Activity (Leishmania donovani [4]) of the same molecule?
Answer: 25%

Question: And the Activity (Leishmania donovani [5])?
Answer: 26.3%

Question: What about the Activity (Leishmania donovani [6]) of the same molecule?
Answer: 0.1%

Question: And the Activity (Leishmania donovani [7])?
Answer: 36.6%

Question: What about the Activity (Leishmania donovani [8]) of the same molecule?
Answer: 1.56%

Question: What about the Activity (Leishmania donovani [9]) of the same molecule?
Answer: 1.84%

Question: What about the Activity (Leishmania donovani [10]) of the same molecule?
Answer: inactive

Question: And the Activity (Leishmania donovani [11])?
Answer: 0.3%

Question: What about the Activity (Leishmania donovani [12]) of the same molecule?
Answer: 0.2%

Question: What about the Activity (Leishmania donovani [13]) of the same molecule?
Answer: 0.4%

Question: What about the Activity (Leishmania donovani [14]) of the same molecule?
Answer: 0.7%

Question: What about the Activity (Leishmania donovani [15]) of the same molecule?
Answer: 19%

Question: What about the Activity (Leishmania donovani [16]) of the same molecule?
Answer: 4.8%

Question: What about the Activity (Leishmania donovani [17]) of the same molecule?
Answer: 3.85%

Question: And the Activity (Leishmania donovani [18])?
Answer: 0.2%

Question: What about the Activity (Leishmania donovani [19]) of the same molecule?
Answer: 1.4%

Question: What about the Activity (Leishmania donovani [20]) of the same molecule?
Answer: inactive

Question: What about the Activity (Leishmania donovani [21]) of the same molecule?
Answer: 0.3%

Question: What about the Activity (Leishmania donovani [22]) of the same molecule?
Answer: 41%

Question: What about the Activity (Leishmania donovani [23]) of the same molecule?
Answer: 52%

Question: And the Activity (Leishmania donovani [24])?
Answer: 5.1%

Question: And the inhibition at 10 µM (Leishmania donovani [25])?
Answer: 66%

Question: And the Activity (Leishmania donovani [26])?
Answer: 34.22%

Question: And the Activity (Leishmania donovani [27])?
Answer: 0.3%

Question: What about the Activity (Leishmania donovani [28]) of the same molecule?
Answer: 0.2%

Question: And the Activity (Leishmania donovani [29])?
Answer: 22.33%

Question: And the Activity (Leishmania donovani [30])?
Answer: 43%

Question: And the Activity (Leishmania donovani [31])?
Answer: 47%

Question: And the Activity (Leishmania donovani [32])?
Answer: 61.2%

Question: What about the Activity (Leishmania donovani [33]) of the same molecule?
Answer: 3.2%

Question: And the Activity (Leishmania donovani [34])?
Answer: 1.6%
